# Biological target: T1, SvAS (fused anthranilate synthase, SvTrpEG) (Streptomyces venezuelae, UniProt O30589)
# T1 sequence (O30589 1-623): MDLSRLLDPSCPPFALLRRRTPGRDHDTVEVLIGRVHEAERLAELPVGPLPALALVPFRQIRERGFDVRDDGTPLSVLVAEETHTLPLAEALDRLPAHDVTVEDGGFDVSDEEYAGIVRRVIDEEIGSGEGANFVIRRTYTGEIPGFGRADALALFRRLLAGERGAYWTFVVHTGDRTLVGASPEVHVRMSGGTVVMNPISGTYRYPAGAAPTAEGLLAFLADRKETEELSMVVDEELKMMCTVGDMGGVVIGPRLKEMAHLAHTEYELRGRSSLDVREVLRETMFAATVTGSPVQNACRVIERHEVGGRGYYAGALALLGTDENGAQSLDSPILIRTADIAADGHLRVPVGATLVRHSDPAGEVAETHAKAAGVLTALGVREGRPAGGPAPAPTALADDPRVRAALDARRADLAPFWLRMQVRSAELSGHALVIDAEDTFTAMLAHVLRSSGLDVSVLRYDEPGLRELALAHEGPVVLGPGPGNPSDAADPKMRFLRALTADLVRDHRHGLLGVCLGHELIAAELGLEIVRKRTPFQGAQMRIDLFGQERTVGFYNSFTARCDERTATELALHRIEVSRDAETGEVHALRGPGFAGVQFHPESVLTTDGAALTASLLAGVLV
# Format: biochemical
# Method in brief: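 His-tagged SvAS expressed in E. coli BL21(DE3)pLysS and purified on Ni-NTA. Assays at 30°C in 50 mM Tricine pH 7.5 with 12.5 mM MgCl2, 10 μg enzyme, 20 mM glutamine (saturating), 0.39–100 μM chorismate, and 2.5, 5, 10 or 20 μM test compound. Anthranilate fluorescence (ex 315/em 395 nm) converted via standard curve. Lineweaver-Burk plot assigned inhibition type; Ki from fit to that equation.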
smiles,measurement,value
N[C@@H](Cc1c[nH]c2ccccc12)C(=O)O [tryptophan],Ki,11.1 ± 0.1 µM
